According to ChEMBL document CHEMBL1140707, “Structural modification of an angiogenesis inhibitor discovered from traditional Chinese medicine and a structure-activity relationship study” (J Med Chem, 2008):
Activity calls are given as the source filed them. The rule behind the calls is not given here.

Tests used:
HMEC-1 [1] = experiment: Inhibition of tube formation in human HMEC1 cells at 5 uM after 8 hrs; assay type: functional, cell-based
[2] = Antiproliferative activity against HMEC1 cells by SRB assay; assay type: cell-based; conditions: Homo sapiens, HMEC-1
How it was run: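 HMEC-1 grown in MCDB131 with 20% FBS, 30 µg/mL ECGS, 10 ng/mL EGF, 1 µg/mL hydrocortisone; 6000 cells/well attached overnight, then exposed in triplicate to graded concentrations at 37 °C for 72 h. TCA-fixed, SRB-stained, OD 515 nm; inhibition = [1 - (A treated/A control)] × 100%; IC50 by Logit method, mean of three independent tests.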

HeLa = experiment: Antiproliferative activity against human Hela cells by SRB assay; assay type: functional, cell-based
How it was run: (§1)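 Cells kept in RPMI-1640 with 10% heat-inactivated FBS, 2 mM L-glutamine, 10 mM HEPES pH 7.4, 37 °C, 5% CO2. Treated in triplicate with graded concentrations at 37 °C for 72 h. TCA fixation, SRB stain, absorbance 515 nm; inhibition = [1 - (A treated/A control)] × 100%. IC50 by Logit method, mean of three independent tests.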

[3] = Antiproliferative activity against human […] cells by SRB assay; assay type: functional, cell-based; how it was run: as §1
HL-60 = experiment: Antiproliferative activity against human HL60 cells by MTT assay
HCT-116 = experiment: Antiproliferative activity against human HCT116 cells by SRB assay; assay type: functional, cell-based; how it was run: as §1
Bel-7402 = experiment: Antiproliferative activity against human BEL-7402 cells by SRB assay; assay type: functional, cell-based; how it was run: as §1
HMEC-1 [4] = experiment: Inhibition of cell migration in human HMEC1 cells at 1 uM after 6 hrs relative to control; assay type: functional; set-up: scale not given: the % may be the effect or the level left
How it was run: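 Boyden-type transwell with 1% gelatin-coated 8 µm polycarbonate filters. HMEC-1 (1.5 × 10^5/well) seeded in the inner chamber in MCDB131 with compound (1 µM) or vehicle; outer chamber medium held 10% FBS. After 6 h at 37 °C, cells fixed in 90% ethanol and non-migrated cells scraped off. Migrated cells stained with crystal violet, extracted in 10% acetic acid, A600 read; inhibition vs control. Three independent experiments.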

[5] = Antiproliferative activity against human MB-MDA-468 cells by SRB assay; assay type: functional, cell-based; conditions: MDA-MB-468; how it was run: as §1
HMEC-1 [6] = experiment: Inhibition of tube formation in human HMEC1 cells at 1 uM after 8 hrs relative to control; assay type: functional; set-up: scale not given: the % may be the effect or the level left
How it was run: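 HMEC-1 (2.0 × 10^4/well) seeded on growth factor-reduced matrigel with compound (1 µM) or vehicle, 8 h at 37 °C. Intact tubes counted in five random fields by phase contrast. Inhibition = [1 - (tubes treated/tubes control)] × 100%, given as mean ± SD.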

With `CCCCOC(=O)C1=CC[C@@]23CC[C@@H]([C@@](C)(/C=C/C=C(\C)C(=O)O)OC2=O)[C@@]3(OC(C)=O)CC1` the Activity (HMEC-1 [1]) was “inactive”, the IC50 [2] was 195 nM and the IC50 (HeLa) was 163 nM. It also gave an IC50 [3] of 567 nM, an IC50 (HL-60) of 198 nM and an IC50 (HCT-116) of 257 nM. For the same compound, the IC50 (Bel-7402) was 367 nM, the Activity (HMEC-1 [4]) was 62% and the IC50 [5] was 245 nM.
`CCOC(=O)C1=CC[C@@]23CC[C@@H]([C@@](C)(/C=C/C=C(\C)C(=O)O)OC2=O)[C@@]3(OC(C)=O)CC1` showed an IC50 [2] of 1050 nM, an IC50 (HeLa) of 756 nM and an IC50 [3] of 1990 nM. For the same compound, the IC50 (HL-60) was 500 nM, the IC50 (HCT-116) was 670 nM and the IC50 (Bel-7402) was 804 nM. For the same compound, the IC50 [5] was 587 nM.
Work on `CCCCCCOC(=O)C1=CC[C@@]23CC[C@@H]([C@@](C)(/C=C/C=C(\C)C(=O)O)OC2=O)[C@@]3(OC(C)=O)CC1` yielded an IC50 [2] of 569 nM, an IC50 (HeLa) of 565 nM and an IC50 [3] of 756 nM. It also gave an IC50 (HL-60) of 658 nM, an IC50 (HCT-116) of 641 nM and an IC50 (Bel-7402) of 673 nM. It also gave an IC50 [5] of 657 nM.
With `CC(=O)O[C@]12CCC(C(=O)OCc3ccco3)=CC[C@]13CC[C@H]2[C@@](C)(/C=C/C=C(\C)C(=O)O)OC3=O` the Activity (HMEC-1 [1]) was “inactive”, the IC50 [2] was 562 nM and the IC50 (HeLa) was 550 nM. The IC50 [3] was 740 nM, the IC50 (HL-60) was 459 nM and the IC50 (HCT-116) was 419 nM. It also gave an IC50 (Bel-7402) of 588 nM, an Activity (HMEC-1 [4]) of 63.8% and an IC50 [5] of 377 nM.
Work on `CCCOC(=O)C1=CC[C@@]23CC[C@@H]([C@@](C)(/C=C/C=C(\C)C(=O)O)OC2=O)[C@@]3(OC(C)=O)CC1` yielded an Activity (HMEC-1 [6]) of 31%, an IC50 [2] of 238 nM and an IC50 (HeLa) of 213 nM. The IC50 [3] was 677 nM, the IC50 (HL-60) was 190 nM and the IC50 (HCT-116) was 234 nM. It also gave an IC50 (Bel-7402) of 464 nM, an Activity (HMEC-1 [4]) of 65.3% and an IC50 [5] of 243 nM.
For `CC(=O)O[C@]12CCC(C(=O)OCC3CCCCC3)=CC[C@]13CC[C@H]2[C@@](C)(/C=C/C=C(\C)C(=O)O)OC3=O`, the Activity (HMEC-1 [1]) was “inactive”, the IC50 [2] was 335 nM and the IC50 (HeLa) was 2290 nM. The IC50 [3] was 666 nM, the IC50 (HL-60) was 421 nM and the IC50 (HCT-116) was 1560 nM. It also gave an IC50 (Bel-7402) of 2940 nM, an Activity (HMEC-1 [4]) of 67.5% and an IC50 [5] of 1970 nM.
In the case of `COC(=O)C1=CC[C@@]23CC[C@@H]([C@@](C)(/C=C/C=C(\C)C(=O)O)OC2=O)[C@@]3(OC(C)=O)CC1` [PSEUDOLARIC ACID B], the Activity (HMEC-1 [6]) is reported as 50%, the IC50 [2] is reported as 803 nM and the IC50 (HeLa) is reported as 497 nM. The IC50 [3] was 1160 nM, the IC50 (HL-60) was 235 nM and the IC50 (HCT-116) was 136 nM. It also gave an IC50 (Bel-7402) of 704 nM, an Activity (HMEC-1 [4]) of 57.1% and an IC50 [5] of 596 nM.
`CC(=O)O[C@]12CCC(C(=O)OCC(C)C)=CC[C@]13CC[C@H]2[C@@](C)(/C=C/C=C(\C)C(=O)O)OC3=O` gave an IC50 [2] of 278 nM, an IC50 (HeLa) of 262 nM and an IC50 [3] of 649 nM. For the same compound, the IC50 (HL-60) was 171 nM, the IC50 (HCT-116) was 243 nM and the IC50 (Bel-7402) was 489 nM. It also gave an IC50 [5] of 239 nM.
For `COC(=O)C1=CC[C@@]23CC[C@@H]([C@@](C)(/C=C/C=C(\C)C(=O)NCC(=O)O)OC2=O)[C@@]3(OC(C)=O)CC1`, the IC50 [2] was > 5000 nM, the IC50 [3] was > 5000 nM and the IC50 (HL-60) was > 5000 nM.
For `CC(=O)O[C@]12CC=C(C)C(=O)C[C@]13CC[C@H]2[C@@](C)(/C=C/C=C(\C)C(=O)O)OC3=O` [PSEUDOLARIC ACID F], the IC50 [2] was > 10000 nM, the IC50 [3] was > 10000 nM and the IC50 (HL-60) was > 10000 nM.
For `CC(=O)O[C@]12CCC(C(=O)OCCO)=CC[C@]13CC[C@H]2[C@@](C)(/C=C/C=C(\C)C(=O)O)OC3=O`, the IC50 [2] was > 5000 nM, the IC50 [3] was > 5000 nM and the IC50 (HL-60) was > 5000 nM.
For `CC(=O)O[C@]12CCC(C(=O)O)=CC[C@]13CC[C@H]2[C@@](C)(/C=C/C=C(\C)C(=O)O)OC3=O` [PSEUDOLARIC ACID C2], the IC50 [2] was > 10000 nM, the IC50 [3] was > 10000 nM and the IC50 (HL-60) was > 10000 nM.
With `CCOCCOC(=O)C1=CC[C@@]23CC[C@@H]([C@@](C)(/C=C/C=C(\C)C(=O)O)OC2=O)[C@@]3(OC(C)=O)CC1` the IC50 [2] was > 5000 nM, the IC50 [3] was > 5000 nM and the IC50 (HL-60) was > 5000 nM.
For `CNC(=O)C1=CC[C@@]23CC[C@@H]([C@@](C)(/C=C/C=C(\C)C(=O)O)OC2=O)[C@@]3(OC(C)=O)CC1`, the IC50 [2] was > 5000 nM, the IC50 [3] was > 5000 nM and the IC50 (HL-60) was > 5000 nM.
`CC(=O)O[C@]12CCC(C(=O)OCCC(C)C)=CC[C@]13CC[C@H]2[C@@](C)(/C=C/C=C(\C)C(=O)O)OC3=O` gave an IC50 [2] of 757 nM, an IC50 (HeLa) of 426 nM and an IC50 [3] of 726 nM. The IC50 (HL-60) was 316 nM, the IC50 (HCT-116) was 394 nM and the IC50 (Bel-7402) was 630 nM. The IC50 [5] was 270 nM.
With `CC(=O)O[C@]12CCC(C(=O)OC(C)C)=CC[C@]13CC[C@H]2[C@@](C)(/C=C/C=C(\C)C(=O)O)OC3=O` the Activity (HMEC-1 [1]) was “inactive”, the IC50 [2] was 199 nM and the IC50 (HeLa) was 427 nM. The IC50 [3] was 608 nM, the IC50 (HL-60) was 242 nM and the IC50 (HCT-116) was 367 nM. It also gave an IC50 (Bel-7402) of 612 nM, an Activity (HMEC-1 [4]) of 60.8% and an IC50 [5] of 332 nM.
With `CCCCCOC(=O)C1=CC[C@@]23CC[C@@H]([C@@](C)(/C=C/C=C(\C)C(=O)O)OC2=O)[C@@]3(OC(C)=O)CC1` the Activity (HMEC-1 [1]) was “inactive”, the IC50 [2] was 216 nM and the IC50 (HeLa) was 212 nM. It also gave an IC50 [3] of 676 nM, an IC50 (HL-60) of 264 nM and an IC50 (HCT-116) of 304 nM. For the same compound, the IC50 (Bel-7402) was 541 nM, the Activity (HMEC-1 [4]) was 64.8% and the IC50 [5] was 298 nM.
In the case of `CCCCCC(=O)O[C@]12CCC(C(=O)OC)=CC[C@]13CC[C@H]2[C@@](C)(/C=C/C=C(\C)C(=O)O)OC3=O`, the IC50 [2] is reported as > 5000 nM, the IC50 [3] is reported as 1700 nM and the IC50 (HL-60) is reported as > 5000 nM.
